Measured values collected from several papers.
Protocols differ between the studies behind these lines.
RAF1 Y340D/Y341D: RAF proto-oncogene serine/threonine-protein kinase (RAF1, Homo sapiens, UniProt P04049, Y340D/Y341D)
RAF1: RAF proto-oncogene serine/threonine-protein kinase (RAF1, Homo sapiens, UniProt P04049)

`Cn1cc(-c2cccc(N3CCc4c(sc5c4CC(C)(C)C5)C3=O)c2CO)cc(Nc2ccncn2)c1=O` has an inhibition of 10% (RAF1 Y340D/Y341D; enzyme activity; inhibitor; 1 µM).
For `Cn1cncc1[C@](O)(COc1ccc(C#N)cc1-c1ccc(OC(F)(F)F)cc1)c1ccc(C#N)cc1`, the remaining binding was 100% (RAF1; cell-free assay; competition with immobilised ligand; 1 µM).
`C#Cc1n[nH]c2c(-c3cn([C@@H](C)c4ccccc4)c(=O)[nH]c3=O)cc(F)cc12` has an inhibition of 4.4% (RAF1 Y340D/Y341D; enzyme activity; inhibitor; 0.1 µM).
`O=c1[nH]c2ccccc2n1C1CCN(Cc2ccc(-c3[nH]c4cc5ncnc5cc4nc3-c3ccccc3)cc2)CC1` gave a remaining signal of 94.7% (RAF1; cell-free assay; 0.5 µM).
For `C#Cc1n[nH]c2c(-c3cn(C(C)c4ccccn4)c(=O)[nH]c3=O)cc(F)cc12` (stereo not shown), the inhibition was 15.5% (RAF1 Y340D/Y341D; enzyme activity; inhibitor; 1 µM).
`Cc1nn(C)cc1-c1nc2c(N3CCN(Cc4ccc(Cl)cc4)CC3)c(Cl)cnc2[nH]1` gave a remaining binding of 69% (RAF1; binding; competition with immobilised ligand; 1 µM).
With `Nc1ncc(-c2nc(N3CCOCC3)nc(N3CCOCC3)n2)c(C(F)F)n1` the remaining binding was 98% (RAF1; binding; competition with immobilised ligand; 10 µM).
For `Cn1cc(-c2cc(F)cc(N3CCn4c(cc5c4CCCC5)C3=O)c2CO)cc(Nc2ccc(N3CCN(C4COC4)CC3)cn2)c1=O`, the inhibition was 5% (RAF1 Y340D/Y341D; enzyme activity; inhibitor; 0.1 µM).
The remaining binding of `COc1ncccc1-c1cnn2ccc(N3CCN(C(=O)OC(C)C)CC3)nc12` is reported as 60% (RAF1; binding; competition with immobilised ligand; 1 µM).
`CC(C)(C)c1cc(C=C(C#N)C#N)cc(Br)c1O` has a remaining activity of 104% (RAF1; enzyme activity; inhibitor; 0.5 µM).
